Measured values reported in ChEMBL document CHEMBL2169862, “Synthesis and biological evaluation of 1α,25-dihydroxyvitamin D₃ analogues with a long side chain at C12 and short C17 side chains” (J Med Chem, 2012).
Calls of active or inactive are those of the source. The calls are words filed in the database; no cut-off is given here.

How the values were obtained:
[1] = test system: SW480-ADH; experiment: Effect on cellular PIP4K2B mRNA level in human SW480-ADH cells at 10 '-9 to 10 '-7 M after 48 hrs by RT-PCR analysis; assay type: functional, cell-based
Summary of the method: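 SW480-ADH cells treated 48 h in medium with charcoal-treated FCS; vehicle controls. Quantitative RT-PCR: 95 °C 10 min, then 40 cycles of 95 °C 15 s and 60 °C 30 s. Expression normalized to RPLP0 by comparative C_T method. Measurements in triplicate.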

[2] = test system: Mus musculus; experiment: Toxicity in CD-1 mouse assessed as body weight loss at 0.3 ug/kg, ip administered every other day for 3 weeks measured on day 21; assay type: organism-based; conditions: in vivo, 0.0003 mg/kg, 504 h
Summary of the method: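 Female CD-1 mice, 6–8 weeks, six per group. Dosed ip in sesame oil every other day for three weeks; vehicle controls. Body weight recorded every other day.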

[3] = test system: Mus musculus; experiment: Increase in serum Calcium levels in CD-1 mouse at 0.3 ug/kg, ip administered every other day for 3 weeks measured on day 21; assay type: functional
Summary of the method: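 Female CD-1 mice, 6–8 weeks, six per group. Dosed ip in sesame oil every other day for three weeks; vehicle controls. Serum calcium measured with a colorimetric calcium kit a day after the last dose (day 21). Shown as percentage of calcium increase over untreated mice, with the 1α,25-(OH)₂D₃ group set to 100%. SD reported.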

[4] = test system: SW480-ADH; experiment: Induction of human SW480-ADH cell differentiation assessed as formation of compact epithelioid islands of highly adherent cells at 10 '-8 M after 48 hrs by phase-contrast microscopy; assay type: functional, cell-based
Summary of the method: (§1)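 SW480-ADH colon cancer cells were treated for 48 h with compound or vehicle in medium with charcoal-treated FCS. Differentiation was scored as compact epithelioid islands of highly adherent cells. A representative experiment is shown.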

[5] = test system: SW480-ADH; experiment: Induction of human SW480-ADH cell differentiation assessed as formation of compact epithelioid islands of highly adherent cells at 10 '-7 M after 48 hrs by phase-contrast microscopy; assay type: functional, cell-based; summary of the method: as §1
[6] = test system: MCF7; experiment: Antiproliferative activity against human MCF7 cells at 10 '-7 M after 48 hrs by MTT assay relative to untreated-control; assay type: functional, cell-based
Summary of the method: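 MCF-7 cells seeded at 5 × 10⁴ per well, treated 24 h later for 48 h in medium with charcoal-treated FCS; vehicle controls. MTT (0.5 μg/μL) added for 1 h, medium removed, formazan dissolved in DMSO, absorbance read at 570 nm. Three individual experiments averaged; SD shown.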

[7] = target: T1, Vitamin D3 receptor (Homo sapiens, UniProt P11473); experiment: Binding affinity to VDR assessed as inhibition of fluorescent ligand by fluorescence polarization competition assay
T1 sequence (P11473 whole entry): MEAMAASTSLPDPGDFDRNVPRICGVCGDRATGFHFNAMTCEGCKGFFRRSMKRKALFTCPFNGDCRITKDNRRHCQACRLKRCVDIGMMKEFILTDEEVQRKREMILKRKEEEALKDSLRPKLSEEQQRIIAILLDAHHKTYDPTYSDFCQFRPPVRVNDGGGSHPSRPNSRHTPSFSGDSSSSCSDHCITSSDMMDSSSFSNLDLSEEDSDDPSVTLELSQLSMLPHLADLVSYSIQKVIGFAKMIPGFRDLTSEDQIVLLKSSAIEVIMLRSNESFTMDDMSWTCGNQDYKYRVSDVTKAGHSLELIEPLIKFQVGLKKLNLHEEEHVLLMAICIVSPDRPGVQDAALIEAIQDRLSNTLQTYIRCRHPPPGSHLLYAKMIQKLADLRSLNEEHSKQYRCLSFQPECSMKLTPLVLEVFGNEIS

[8] = target: T1, Vitamin D3 receptor; experiment: Agonist activity at VDR in human MCF7 cells assessed as transcription of CYP24A1 gene after 24 hrs by luciferase reporter gene assay; assay type: functional, cell-based

IC50 [7] [nM] | EC50 [8] [nM] | Compound | Activity [1] | Activity [2] | Activity [3] [%] | Activity [4] | Activity [5] | Activity [6]
 |  | C=C1/C(=C\C=C2/CCC[C@]3(C)[C@@H]([C@H](C)CCCC(C)(C)O)CC[C@@H]23)C[C@@H](O)C[C@@H]1O [CALCITRIOL] | inactive | Non-toxic | 100 | Active | Active | Active
15.7 | 5.74 | C=C1/C(=C\C=C2/CC[C@@H](CCCCCCC(C)(C)O)[C@]3(C)[C@@H]([C@H](C)CCCO)CC[C@@H]23)C[C@@H](O)C[C@@H]1O | inactive | Non-toxic | 1 | inactive | Active | Active
27.3 | 9.04 | C=C1/C(=C\C=C2/CC[C@@H](CCCCCCC(C)(C)O)[C@]3(C)[C@@H]([C@H](C)CCO)CC[C@@H]23)C[C@@H](O)C[C@@H]1O | inactive | Non-toxic | 18 | inactive | Active | Active
20.9 | 8.19 | C=C1/C(=C\C=C2/CC[C@@H](CCCCCCC(C)(C)O)[C@]3(C)[C@@H]([C@H](C)CO)CC[C@@H]23)C[C@@H](O)C[C@@H]1O | inactive | Non-toxic | 0 | inactive | Active | Active
